Experimental data as given in paper PMC2752669 (Biochemistry, 2009).
Ends that are not written are not given here.

Experiments:
[1] = tested on: hp-AS (RNA, rRNA) GGCGUCACACCUUCGGGUGAAGUCGCC; assay: ESI-MS titration; details: NH4+ 100 mM; apparent; 100 mM NH4OAc, 50% 2-propanol, pH 6.7, 25 °C
[2] = tested on: A-site RNA hp-AS-pwk annealed to 5'-biotin-DNA; assay: Peptide bead ELISA assay, hp-AS-pwk; type: binding, E. coli; details: 1 μM biotin-tagged RNA, 4 days, 4 °C; anti-biotin-alkaline phosphatase, BCIP
How it was run: (§1)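 Peptide beads washed, blocked overnight at 4 °C, then incubated 4 days at 4 °C with 1 μM biotin-tagged RNA (fresh RNA added daily) in HEPES-KOH pH 7.5/100 mM KCl/5 mM MgCl2 buffer. Buffer-only beads served as background. Detection: anti-biotin–alkaline phosphatase (1:8000, 1 h, room temperature), then BCIP (0.165 μg/μl, pH 9.5) overnight at 4 °C.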

[3] = tested on: helix 17 (h17) RNA from 16S rRNA; assay: Peptide bead ELISA assay, h17 control; type: binding; details: biotin-tagged h17, 4 days, 4 °C; anti-biotin-alkaline phosphatase, BCIP
How it was run: as §1

[4] = tested on: A-site RNA hairpin hp-AS (bacterial 16S rRNA); assay: Isothermal titration calorimetry of peptide into hp-AS; type: binding, E. coli; details: 10 mM potassium phosphate, 100 mM KCl, pH 7.2, 10 °C; average of three independent experiments
How it was run: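 RNA and test peptide were dialysed against water, dried, redissolved in buffer and degassed at 5 °C for 7 min. After a 2 μl preliminary injection, which was discarded, 20 μl injections of peptide (250–600 μM) went into hp-AS RNA (20–40 μM), spaced 300 s. Heats of peptide dilution into buffer without RNA were subtracted.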

[5] = tested on: A-site RNA hairpin hp-AS (bacterial 16S rRNA); assay: ESI-MS binding to hp-AS; parameters: species or system E. coli; details: 1 μM RNA
How it was run: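 Hairpin RNA renatured in 100 mM NH4OAc (pH 6.7). 1 μM RNA mixed with peptide (0–375 μM), room temperature, 10 min, in 50% 2-propanol/100 mM NH4OAc pH 6.7, then ESI-MS. Fraction bound taken from summed complex versus free-RNA peak intensities. Salt series: 34 μM peptide at 30–200 mM NH4OAc. pH series: 34 μM peptide, 100 mM NH4OAc, pH 5.0–7.6.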

[6] = tested on: A-site RNA over TAR RNA; assay: ESI-MS competition, A-site RNA versus TAR RNA; type: binding; details: data not shown
[7] = tested on: A-site RNA hairpin hp-AS (bacterial 16S rRNA); assay: Enzymatic; type: binding, E. coli; details: 5 to 120 μM peptide, pH 7.2, 37 °C
How it was run: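 3′-32P-pCp-labelled hp-AS (1 μl, 250,000 cpm) preincubated with test peptide (0–120 μM) in 10 mM Tris-HCl pH 7.2, 15 mM NaCl, 1 mM EDTA, 37 °C, 1.5 h. RNase A (1 μl, 0.002 U/μl) was added to 5 μl final for 30 min at 37 °C, quenched on dry ice, formamide-denatured and gel-resolved beside an alkaline-hydrolysis ladder. Fraction bound versus peptide was curve-fitted for Kd; two independent experiments.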

[8] = tested on: E. coli S30 extract translation system; assay: In vitro translation inhibition; type: biochemical
How it was run: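 E. coli S30 extract for circular DNA, with pBESTluc plasmid carrying firefly luciferase. Amino acids, S30 premix and increasing peptide concentrations in 50 μl, 37 °C for 1–2 h. Quenched on ice 5 min, luciferase reagent added, luminescence read. Background from a sample without DNA template.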

[9] = tested on: other RNA targets; assay: Preliminary in vitro solution binding studies
[10] = target: T1, HPVHHYQ peptide on beads; assay: bead fluorescence
T1 chain: HPVHHYQ

[11] = target: T2, LPLTPLP peptide on beads; assay: bead fluorescence
T2 chain: LPLTPLP

[12] = target: T3, HPVHHYQ-NH2 peptide; assay: RNase A footprinting
T3 chain: HPVHHYQ-NH2

[13] = target: T3, HPVHHYQ-NH2 peptide; assay: ITC
[14] = target: T3, HPVHHYQ-NH2 peptide; assay: RNase A footprinting
[15] = target: T1, HPVHHYQ peptide on beads; assay: bead ELISA
[16] = target: T2, LPLTPLP peptide on beads; assay: bead ELISA

## H-HPVHHYQ-NH2
[1]
  Kd: 29 ± 2 µM

## HPVHHYQ
[2]
  Bead ELISA response with A-site RNA: much stronger response than LPLTPLP
[3]
  Bead ELISA binding to h17: No binding was observed

## HPVHHYQ-NH2
[4]
  Enthalpy ΔH: -0.56 ± 0.05 kcal/mol
  Entropy −TΔS: -6.5 ± 0.3 kcal/mol
[5]; pH 5.0 to 7.6, 100 mM NH4OAc, 50% IPA, 34 μM peptide, data not shown
  Effect of pH on ratio of free RNA to RNA-peptide complexes: no significant change
[5]; read-out: Apparent dissociation constant (ESI-MS), 0–375 μM peptide, 100 mM NH4OAc, pH 6.7, 50% 2-propanol, 25 °C, 10 min, average of three independent experiments
  Kd: 29 ± 2 µM
[6]
  Preference for A-site RNA over TAR RNA: five-fold preference for the A-site RNA over TAR RNA
[7]
  Residues protected from RNase A cleavage: residues G1494 and U1495 are protected by the peptide
  Residues with enhanced RNase A cleavage: enhanced at residues A1492 and A1493
[8]; 34 μM peptide, 37 °C, 1–2 h
  Inhibition of in vitro protein synthesis: no inhibition was observed
[8]; 620 μM peptide, 37 °C, 1–2 h
  Remaining (luciferase) enzyme activity: approximately 50%
[8]; in vitro translation inhibition
  IC50 compared with neomycin: high compared with the known antibiotic neomycin

## LPLTPLP
[2]
  Bead ELISA response with A-site RNA: bind to the A-site RNA
[3]
  Bead ELISA binding to h17: No binding was observed
[9]
  Binding to other RNA targets: binds to other RNA targets

## GGCGUCGCUACUUCGGUAAAAGUCGCC (structured_RNA) [F-human-hp-AS]
[10]
  binding result: no binding
[11]
  binding result: no binding

## GGCGUCACACCUUCGGGUGAAGUCGCC (structured_RNA) [F-hp-AS]
[11]
  binding result: binds

## GGCGUCACACCUUCGGGUGAAGUCGCC (structured_RNA) [hp-AS]
[12]
  Kd: 18 ± 4 µM
[13]
  Kd: 2 ± 0.4 µM
[14]
  Kd: 16 ± 4 µM

## GGCAGAUCUCAGCCUGGGAGCUGUCUGCC (structured_RNA) [F-TAR]
[10]
  binding result: no binding
[11]
  binding result: no binding

B1: h17 annealed to 5'-biotin-DNA (mixed)
RNA: GGCGGGGAGGAAGGGAGUAAAGUUAAUACCUUUGCUCAUUGACGUUACCCGCCGGUGCGGAUGGCGAUUGCU
DNA: AGCAATCGCCATCCGCACC
[15]
  binding result: no binding
[16]
  binding result: no binding
